These results are taken from ChEMBL document CHEMBL1121812, “Promotion of carbohydrate oxidation in the heart by some phenylglyoxylic acids” (1981).

Assay [1] addresses T1, Pyruvate dehydrogenase kinase (Rattus norvegicus) (UniProt Q63065+A6IPZ9+Q64536+O54937). Description: Percent Stimulation of pyruvate oxidation in rat diaphragm was measured at 2 mM concentration of DCA (dichloroacetic acid). It counts as functional, tissue-based. The gist of the method: (§1)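 Rat diaphragm cut into four portions, each weighed and preincubated 1 h at 37 °C in Krebs-Ringer bicarbonate, pH 7.4, gassed O2/CO2 (18:1), alone (control) or with compound. Then 4 mM (final) 1- or 2-14C sodium pyruvate added, 1 h at 37 °C. Stopped with H2SO4; 14CO2 trapped in hyamine hydroxide, scintillation counted. Tissue-free blanks included. Reported as percent stimulation versus control.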

Assay [2] deals with T1, Pyruvate dehydrogenase kinase (Rattus norvegicus). The experiment in a line: Tested for pyruvate oxidation in rat diaphragm, measured as % conversion of [14C]pyruvate to 14CO2 at 2 mM concentration. The format is functional, tissue-based. The gist of the method: as §1
Assay [3] shares this target. The experiment in a line: Tested for pyruvate oxidation in rat diaphragm, measured as % conversion of [14C]pyruvate to 14CO2 at 0.5 mM concentration of DCA (dichloroacetic acid). The format is functional, tissue-based. Summed up: as §1
Assay [4] concerns pyruvate dehydrogenase (Rattus norvegicus). Description: Tested for pyruvate oxidation in rat diaphragm, measured as % conversion of [14C]pyruvate to 14CO2 at 5 mM concentration.
For assay [5], the target named is T1, Pyruvate dehydrogenase kinase (Rattus norvegicus). Description: Pyruvate dehydrogenase active/ Pyruvate dehydrogenase total was measured by sc administering the DCA in rat at a dose of 1.2 mmol/kg. The format is functional, organism-based. Summed up: (§2)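 Hearts frozen in liquid N2, powdered, homogenized in ice-cold phosphate/EDTA/DTT/pyruvate medium. PDH active assayed directly; PDH total after 20 min at 30 °C with 5 mM MgCl2, 2.5 mM CaCl2. 14CO2 from 0.1 mM [1-14C]pyruvate with CoA, NAD, TPP at 30 °C; expressed as % PDH active/total; ≥3 rats/group.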

For assay [6] the target is unchanged. Description: Pyruvate dehydrogenase activity in vivo was measured following subcutaneous administration of 1.2 mmol/kg. It counts as functional, organism-based. The gist of the method: as §2
The species entered for assay [7] is Rattus norvegicus. The experiment in a line: Percent Stimulation of pyruvate oxidation in rat diaphragm by the compound was measured at 2 mM concentration. The format is functional. The gist of the method: as §1
Assay [8] is filed under the species Rattus norvegicus. Description: (§3) Compound was tested in vitro for pyruvate oxidation in rat diaphragm, measured as % conversion of [14C]pyruvate to 14CO2 at 2 mM concentration of DCA (dichloroacetic acid). It counts as functional. The gist of the method:
as §1

The species entered for assay [9] is Rattus norvegicus. The description is as §3. The format is functional. Summed up:
as §1
This is another data set of the same source.

The species entered for assay [10] is Rattus norvegicus. Description: Percent stimulation of pyruvate oxidation in rat diaphragm by the compound was measured at 2 mM concentration. The format is functional. The gist of the method:
as §1

Assay [11] is filed under the species Rattus norvegicus. The experiment in a line: Percent Stimulation of pyruvate oxidation in Rat by the compound was measured at 2 mM concentration of DCA (dichloroacetic acid). It counts as functional. Summed up:
as §1

For assay [12], the species on record is Rattus norvegicus. The experiment in a line: Percent Stimulation of pyruvate oxidation in Rat by the compound was measured at 0.5 mM concentration of DCA (dichloroacetic acid). The format is functional. Summed up:
as §1

For assay [13], the system named is Rattus norvegicus. The experiment in a line: Pyruvate dehydrogenase activity in vivo was measured following subcutaneous administration of 1.2 mmol/kg of the DCA in rat at a dose of 1.2 mmol/kg. The format is functional. The gist of the method: as §2
For assay [14], the system named is Rattus norvegicus. Description: Pyruvate dehydrogenase active/ Pyruvate dehydrogenase total was measured by sc administering the compound in rat at a dose of 1.2 mmol/kg. It counts as functional. Summed up:
as §2

Assay [15] is filed under the species Rattus norvegicus. Description: Compound was tested in vitro for pyruvate oxidation in Rat, measured as % conversion of [14C]pyruvate to 14CO2 at 0.5 mM concentration of DCA (dichloroacetic acid). The format is functional. The gist of the method: as §1
In assay [16] the test system is Pyruvate dehydrogenase complex (Rattus norvegicus). The experiment in a line: Tested for pyruvate oxidation in rat diaphragm, measured as % conversion of [14C]pyruvate to 14CO2 at 2 mM concentration.

As for `CCS(=O)(=O)Nc1ccc(C(=O)C(=O)O)cc1`, the Stimulation is 100% in assay [1], 22% in assay [2] and 16% in assay [3].

Turning to `CSc1ccc(C(N)C(=O)O)cc1` (racemic), the Stimulation turned out to be 132% in assay [1], 28% in [4] and 65% in the assay filed under Rattus norvegicus [7]. In addition, the PDH active/PDH total in assay [5] is 76%; in assay [6], 20%.

Take `O=C(O)C(=O)c1ccc(Cl)cc1`: the Stimulation turned out to be 82% in the assay filed under Rattus norvegicus [8], 48% in the assay filed under Rattus norvegicus [9] and 71% in assay [4].

Take `NC(=O)c1ccc(C(=O)C(=O)O)cc1`: the Stimulation in assay [1] is 200%; in assay [4], 20%; in the assay listed under Rattus norvegicus [7], 11%.

As for `O=C(O)C(=O)c1cc(I)c(O)c(I)c1`, the values for the Stimulation in assay [1], in [2] and in [3] were 120%, 85% and 5%, respectively. The PDH active/PDH total in assay [5] was 87%; in assay [6], 12%.

In the case of `N[C@H](C(=O)O)c1ccc(O)cc1` (stereo in doubt; L-25), the PDH active/PDH total in [5] stood at 87%; in assay [6], 82%.

Take `NC(C(=O)O)c1ccc(Cl)cc1` (stereo not given): the Stimulation in assay [1] is 99%; in assay [2], 102%; in assay [3], 43%. In addition, the values for the PDH active/PDH total in assay [5] and in assay [6] were 90% and 43%, respectively.

With `N[C@H](C(=O)O)c1ccc(O)cc1` (stereo in doubt; L-25) [OXFENICINE], the Stimulation in the assay listed under Rattus norvegicus [10] amounted to 136%; in the assay listed under Rattus norvegicus [11], 123%; in the assay listed under Rattus norvegicus [12] it was 84%.

With `O=C(O)C(=O)c1ccccc1`, the results for the Stimulation in [1], in [2] and in assay [3] were 219%, 85% and 42%, respectively. Moreover, the PDH active/PDH total in [5] was 87%; in [6], 38%.

For `CN(C)c1ccc(C(=O)C(=O)O)cc1`, the Stimulation is 156% in assay [1], 16% in [4], -5% in the assay filed under Rattus norvegicus [7] and 1% in assay [3].

As for `Cc1ccc(C(=O)C(=O)O)cc1`, the Stimulation in the assay filed under Rattus norvegicus [9] came out at 100%; in [2], 43%; in assay [3], 20%. The PDH active/PDH total stood at 50% in assay [6] and 97% with Rattus norvegicus [13].

As to `COc1ccc(C(=O)C(=O)O)cc1`, the Stimulation was found to be 161% in assay [1], 132% in [2], 132% in the assay listed under Rattus norvegicus [7] and 62% in assay [3]. Besides, the results for the PDH active/PDH total in assay [5] and in assay [6] were 97% and 49%, respectively.

Regarding `CC(C)Sc1ccc(C(=O)C(=O)O)cc1`, the Stimulation came to 200% in [1], 162% in assay [2] and 26% in [3]. The PDH active/PDH total in assay [5] was 96%; in [6], 51%.

Consider `COc1ccc(C(N)C(=O)O)cc1` (stereo in doubt; D-28) [listing 1 of 2 here], for which, in assay [4], the Stimulation is -14%. Also, the values for the PDH active/PDH total in assay [5] and in [6] were 87% and 11%, respectively.

In the case of `CCCCSc1ccc(C(=O)C(=O)O)cc1`, the Stimulation in [1] worked out at 200%; in assay [2], 113%; in assay [3], 76%. In addition, the PDH active/PDH total in assay [5] was determined as 96%; in [6], 14%.

In the case of `C=CCc1cc(C(=O)C(=O)O)ccc1O`, the Stimulation in assay [1] came to 120%; in assay [2], 29%; in assay [3] it was 11%. Also, the PDH active/PDH total is 90% in assay [5] and 11% in [6].

For the compound `NC(C(=O)O)c1ccccc1` (stereo not given), the Stimulation in the assay filed under Rattus norvegicus [11] worked out at 90%. Moreover, the “PDH active/PDH total” value with Rattus norvegicus [14] is 13%.

As to `COc1ccc(C(N)C(=O)O)cc1` (stereo in doubt; L-27) [listing 1 of 2 here], the Stimulation in the assay filed under Rattus norvegicus [10] is 124%; in the assay filed under Rattus norvegicus [11] it was 122%; in the assay filed under Rattus norvegicus [15], 79%.

For `O=C(O)C(=O)c1ccc(O)cc1`, the Stimulation in assay [1] was 142%; in the assay filed under Rattus norvegicus [7], 80%; in assay [3], 63%. Moreover, the values for the PDH active/PDH total in [5] and in [6] were 96% and 12%, respectively.

In the case of `COc1ccccc1C(=O)C(=O)O`, the Stimulation in [1] was 163%; in assay [4], -2%; in the assay listed under Rattus norvegicus [7] it was -10%.

For `CSc1ccc(C(=O)C(=O)O)cc1`, the Stimulation amounted to 101% in assay [1], 154% in [4] and 123% in assay [16]. The PDH active/PDH total in [5] was 82%; in [6], 69%.

Take `N[C@H](C(=O)O)c1ccc(O)cc1` (stereo in doubt; D-26): the PDH active/PDH total was 87% in assay [5] and 26% in assay [6].

As to `CCSc1ccc(C(N)C(=O)O)cc1` (racemic), the results for the Stimulation (in assay [1]; in [4]; in the assay listed under Rattus norvegicus [7]) were 132%, 24% and 20%, respectively. In addition, the PDH active/PDH total in assay [5] was 80%; in [6], 5%.

`O=C(O)C(=O)c1ccc(CO)cc1`: the Stimulation worked out at 108% in assay [1], 23% in assay [2] and 12% in assay [3].

As for `Cc1cc(C(=O)C(=O)O)ccc1O`, the figures for the Stimulation in [1], in assay [2] and in assay [3] were 107%, 21% and 2%, respectively. For the same compound, the PDH active/PDH total came to 89% in assay [5] and 31% in assay [6].

As for `CCSc1ccc(C(=O)C(=O)O)cc1`, the Stimulation is 158% in assay [1], 231% in assay [2] and 164% in [3]. Further, the PDH active/PDH total in assay [5] stood at 82%; in [6] it was 73%.

With `N[C@H](C(=O)O)c1ccc(O)cc1` (stereo in doubt; D-26) [OXFENICINE], the Stimulation in the assay filed under Rattus norvegicus [10] was determined as 26%; in the assay filed under Rattus norvegicus [11] it was 130%.

With `Cc1ccc(C(N)C(=O)O)cc1` (stereo not given), the Stimulation was determined as 95% in assay [1], 36% in [2] and 24% in [3].

As to `COc1ccc(C(N)C(=O)O)cc1` (stereo in doubt; D-28) [listing 2 of 2 here], the Stimulation in the assay listed under Rattus norvegicus [10] is given as 17%; in the assay listed under Rattus norvegicus [11] it was 108%.

`COc1ccc(C(N)C(=O)O)cc1` (stereo in doubt; L-27) [listing 2 of 2 here]: the Stimulation in [4] turned out to be 115%. Also, the PDH active/PDH total was 90% in [5] and 5% in assay [6].
